Measured values of several laboratories.
Each line is one published result; the experiments were not run side by side.

Structure (SMILES)	target or system	test	test system	conditions	endpoint	result
O=C(O)c1cn(C2CC2)c2cc(N3CCNCC3)c(F)cc2c1=O	Salmonella enterica	microbial growth, broth dilution	TYPHIMURIUM		MIC	0.03 µM
C=C/C=C(\C)CC[C@@H]1C[C@@H](O)CC(=O)O1	Bacillus cereus	microbial growth, broth dilution	ATCC10876		MIC	128 µg/mL
CC(=O)OCC1=C(C(=O)O)N2C(=O)[C@@H](NC(=O)Cc3cccs3)[C@H]2SC1	Salmonella enterica	microbial growth, broth dilution	TYPHIMURIUM		MIC	< 127 µg/mL
CC(C)C[C@@H]1NC(=O)[C@@H](N(C)C(=O)[C@H](CC2CCC2)NC(=O)[C@@H]2C[C@@H](F)CN2C(=O)C2(C(F)(F)F)CC(F)(F)C2)CCCCNC(=O)C2(CC2)NC(=O)[C@H](Cc2cc(Cl)ccc2Cl)N(C)C1=O	NCI-H69	cell growth or viability, MTT		5 days	GI50	13 nM
COc1cc2c3c(n(CCCN4CCOCC4)c(=O)c2cc1OC)-c1nc2c(cc1C3=O)OCO2	RPMI-8226	cell growth or viability, MTS		72 h	IC50	905 nM
C=CC(=O)NC1CCN(c2ncc3ncnc(Nc4ccc(Oc5ccc6c(c5)ncn6C)c(C)c4)c3n2)CC1	AU565	cell growth or viability			EC50	20.8 nM
CCNCCCn1c2c(c3cc(OC)c(OC)cc3c1=O)C(=O)c1cc3c(nc1-2)OCO3	TC-71	cell growth or viability, MTS		72 h	IC50	122 nM
O=C(O)c1cn(C2CC2)c2cc(N3CCNCC3)c(F)cc2c1=O	Salmonella enterica	microbial growth	ATCC13311		MIC	4 µM
